Data on 33 compounds can be found in ChEMBL document CHEMBL2417539, “1-substituted (Dibenzo[b,d]thiophen-4-yl)-2-morpholino-4H-chromen-4-ones endowed with dual DNA-PK/PI3-K inhibitory activity” (J Med Chem, 2013).

The test system of test [1] is HeLa. Description: Antiproliferative activity against human HeLa cells assessed as cell survival ratio at 0.5 uM treated 1 hr before 2Gy ionizing radiation measured after 6 to 8 days by DMR clonogenic assay. It is filed as functional. An outline of the steps:
(§1)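 HeLa cells seeded in 6-well dishes, incubated overnight at 37 °C/5% CO2, pre-treated 1 h with vehicle or inhibitor (0.1 or 0.5 μM), then given 2 Gy X-ray IR and held overnight. Medium then replaced without compound and culture continued 6-8 days. Colonies Giemsa-stained and counted automatically. DMR = % survival (vehicle, 2 Gy) / % survival (compound, 2 Gy).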

Test [2] concerns the target DNA-dependent protein kinase catalytic subunit (Homo sapiens, UniProt P78527). Description: Inhibition of human DNA-PK using GST-tagged p53N66 as substrate after 1 hr by ELISA-based chemiluminiscence assay. On the technique in general: ELISA stands for enzyme-linked immunosorbent assay.
Test [3] relates to HeLa. Description: Antiproliferative activity against human HeLa cells assessed as cell survival ratio at 0.1 uM treated 1 hr before 2Gy ionizing radiation measured after 6 to 8 days by DMR clonogenic assay. In kind it is functional. In a few lines:
as §1

DNA-dependent protein kinase catalytic subunit, sequence (P78527 whole entry): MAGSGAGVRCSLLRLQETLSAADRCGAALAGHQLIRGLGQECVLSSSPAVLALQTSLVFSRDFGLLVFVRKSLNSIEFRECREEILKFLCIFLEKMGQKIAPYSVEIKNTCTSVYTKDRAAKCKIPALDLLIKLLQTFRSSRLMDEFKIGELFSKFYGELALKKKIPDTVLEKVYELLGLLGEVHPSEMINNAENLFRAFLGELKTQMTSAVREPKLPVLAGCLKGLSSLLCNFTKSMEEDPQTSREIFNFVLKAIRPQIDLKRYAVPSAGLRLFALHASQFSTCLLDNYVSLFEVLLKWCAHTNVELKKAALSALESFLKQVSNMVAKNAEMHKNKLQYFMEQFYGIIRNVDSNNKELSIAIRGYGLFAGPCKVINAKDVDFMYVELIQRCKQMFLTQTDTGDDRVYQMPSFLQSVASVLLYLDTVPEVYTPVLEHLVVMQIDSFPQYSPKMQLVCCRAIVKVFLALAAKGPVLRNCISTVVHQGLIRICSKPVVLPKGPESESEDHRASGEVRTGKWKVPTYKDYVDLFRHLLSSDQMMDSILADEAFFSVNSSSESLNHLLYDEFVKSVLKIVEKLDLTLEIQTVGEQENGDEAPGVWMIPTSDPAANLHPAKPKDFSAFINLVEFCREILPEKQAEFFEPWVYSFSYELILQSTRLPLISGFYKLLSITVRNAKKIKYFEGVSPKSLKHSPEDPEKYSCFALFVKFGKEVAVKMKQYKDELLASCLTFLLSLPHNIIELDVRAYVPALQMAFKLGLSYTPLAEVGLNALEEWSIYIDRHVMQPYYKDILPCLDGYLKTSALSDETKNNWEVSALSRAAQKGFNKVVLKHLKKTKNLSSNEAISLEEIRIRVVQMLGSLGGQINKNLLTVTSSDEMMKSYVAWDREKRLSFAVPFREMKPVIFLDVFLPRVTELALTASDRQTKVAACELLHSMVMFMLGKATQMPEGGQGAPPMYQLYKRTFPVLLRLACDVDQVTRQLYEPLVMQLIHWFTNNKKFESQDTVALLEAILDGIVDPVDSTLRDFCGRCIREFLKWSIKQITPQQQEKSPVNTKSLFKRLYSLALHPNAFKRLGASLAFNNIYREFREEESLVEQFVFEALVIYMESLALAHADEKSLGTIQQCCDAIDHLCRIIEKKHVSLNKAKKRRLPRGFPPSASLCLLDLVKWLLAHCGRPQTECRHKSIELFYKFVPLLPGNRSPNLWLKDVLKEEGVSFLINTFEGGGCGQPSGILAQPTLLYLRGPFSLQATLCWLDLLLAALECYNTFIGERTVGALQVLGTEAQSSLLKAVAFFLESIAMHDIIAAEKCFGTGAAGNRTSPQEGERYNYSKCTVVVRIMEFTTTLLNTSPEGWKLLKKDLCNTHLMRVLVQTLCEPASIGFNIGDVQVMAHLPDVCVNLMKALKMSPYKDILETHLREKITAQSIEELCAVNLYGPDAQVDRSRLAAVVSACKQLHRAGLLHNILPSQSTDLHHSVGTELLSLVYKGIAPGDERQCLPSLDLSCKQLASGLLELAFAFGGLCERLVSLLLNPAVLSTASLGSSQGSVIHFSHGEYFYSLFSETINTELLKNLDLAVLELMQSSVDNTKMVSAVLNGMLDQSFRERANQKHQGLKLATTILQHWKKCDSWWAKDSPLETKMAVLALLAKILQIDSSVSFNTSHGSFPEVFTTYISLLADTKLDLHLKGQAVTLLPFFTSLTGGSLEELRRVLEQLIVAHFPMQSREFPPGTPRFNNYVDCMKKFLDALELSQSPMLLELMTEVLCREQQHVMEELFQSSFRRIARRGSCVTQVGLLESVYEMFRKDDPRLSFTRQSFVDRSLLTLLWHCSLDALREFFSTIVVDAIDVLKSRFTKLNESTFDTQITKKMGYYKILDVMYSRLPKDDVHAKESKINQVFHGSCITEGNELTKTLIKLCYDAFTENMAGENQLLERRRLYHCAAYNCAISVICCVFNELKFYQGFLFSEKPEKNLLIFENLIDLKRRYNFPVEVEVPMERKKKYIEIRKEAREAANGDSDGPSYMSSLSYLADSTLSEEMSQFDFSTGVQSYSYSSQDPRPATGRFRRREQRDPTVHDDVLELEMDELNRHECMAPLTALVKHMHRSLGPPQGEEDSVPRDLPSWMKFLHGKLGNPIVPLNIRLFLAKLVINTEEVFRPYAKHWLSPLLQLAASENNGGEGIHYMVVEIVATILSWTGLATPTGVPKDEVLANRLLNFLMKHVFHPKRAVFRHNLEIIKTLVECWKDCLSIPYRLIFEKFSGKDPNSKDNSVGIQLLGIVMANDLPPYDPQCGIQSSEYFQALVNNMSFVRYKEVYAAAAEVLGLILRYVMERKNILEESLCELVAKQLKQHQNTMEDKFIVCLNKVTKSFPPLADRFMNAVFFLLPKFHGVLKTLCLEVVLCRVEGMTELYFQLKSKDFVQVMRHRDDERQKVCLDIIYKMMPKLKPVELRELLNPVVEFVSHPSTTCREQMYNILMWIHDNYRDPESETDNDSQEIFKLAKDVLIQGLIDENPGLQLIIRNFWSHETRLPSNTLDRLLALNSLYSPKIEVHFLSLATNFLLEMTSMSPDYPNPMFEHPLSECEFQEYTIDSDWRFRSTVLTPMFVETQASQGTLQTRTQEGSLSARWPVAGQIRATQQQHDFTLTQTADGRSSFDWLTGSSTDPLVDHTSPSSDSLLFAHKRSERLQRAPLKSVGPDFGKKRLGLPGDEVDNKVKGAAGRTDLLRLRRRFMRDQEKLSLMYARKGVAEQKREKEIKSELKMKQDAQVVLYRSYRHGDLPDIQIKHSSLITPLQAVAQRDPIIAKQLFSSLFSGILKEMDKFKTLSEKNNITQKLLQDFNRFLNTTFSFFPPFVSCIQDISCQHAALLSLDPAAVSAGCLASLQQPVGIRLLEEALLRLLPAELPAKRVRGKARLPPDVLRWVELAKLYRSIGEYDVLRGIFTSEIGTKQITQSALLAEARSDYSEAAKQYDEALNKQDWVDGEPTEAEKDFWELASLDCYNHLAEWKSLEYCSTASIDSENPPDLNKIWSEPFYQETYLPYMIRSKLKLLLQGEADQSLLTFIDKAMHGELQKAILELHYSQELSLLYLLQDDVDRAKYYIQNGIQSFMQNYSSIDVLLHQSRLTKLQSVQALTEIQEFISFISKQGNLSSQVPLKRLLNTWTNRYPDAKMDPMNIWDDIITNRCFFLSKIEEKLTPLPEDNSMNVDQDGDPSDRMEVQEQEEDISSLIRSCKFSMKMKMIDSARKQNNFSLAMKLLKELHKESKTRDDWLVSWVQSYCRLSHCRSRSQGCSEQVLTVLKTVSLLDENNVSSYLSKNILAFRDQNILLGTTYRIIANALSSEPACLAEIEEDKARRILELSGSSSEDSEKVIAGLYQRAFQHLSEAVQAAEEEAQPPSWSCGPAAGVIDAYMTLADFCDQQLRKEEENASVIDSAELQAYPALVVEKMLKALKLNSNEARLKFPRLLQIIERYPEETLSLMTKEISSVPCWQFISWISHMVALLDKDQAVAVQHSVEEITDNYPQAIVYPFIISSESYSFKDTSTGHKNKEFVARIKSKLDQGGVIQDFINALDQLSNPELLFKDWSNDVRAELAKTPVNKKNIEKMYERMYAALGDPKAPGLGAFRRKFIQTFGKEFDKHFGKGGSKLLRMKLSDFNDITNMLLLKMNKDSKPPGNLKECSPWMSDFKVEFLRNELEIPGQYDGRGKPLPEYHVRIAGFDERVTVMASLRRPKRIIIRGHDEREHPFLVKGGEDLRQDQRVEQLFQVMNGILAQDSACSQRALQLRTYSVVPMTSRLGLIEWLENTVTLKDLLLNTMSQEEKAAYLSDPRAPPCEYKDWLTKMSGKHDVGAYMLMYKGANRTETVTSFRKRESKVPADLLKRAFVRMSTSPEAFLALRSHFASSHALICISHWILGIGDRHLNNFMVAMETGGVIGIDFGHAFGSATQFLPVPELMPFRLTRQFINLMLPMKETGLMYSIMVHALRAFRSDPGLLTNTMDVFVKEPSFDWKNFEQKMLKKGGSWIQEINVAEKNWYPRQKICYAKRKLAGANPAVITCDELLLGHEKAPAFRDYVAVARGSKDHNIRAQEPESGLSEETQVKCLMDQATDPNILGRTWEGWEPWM

As for `CC(C)NCC(=O)CN1CCN(CC(=O)Nc2ccc(-c3cccc4c(=O)cc(N5CCOCC5)oc34)c3sc4ccccc4c23)CC1`, the values for the Ratio in the test on HeLa [1] and in the test on HeLa [3] were 8.8 and 2, respectively. In addition, the IC50 (as a rule, the concentration that gives 50% inhibition) in test [2] was 0.006 µM.

Consider `CCN1CCN(CCC(=O)Nc2ccc(-c3cccc4c(=O)cc(N5CCOCC5)oc34)c3sc4ccccc4c23)CC1`, for which the results for the Ratio in the test with HeLa [1] and with HeLa [3] were 4.1 and 1.4, respectively. Moreover, the IC50 in test [2] stood at 0.033 µM.

As for `COc1ccc(CNCC(=O)Nc2ccc(-c3cccc4c(=O)cc(N5CCOCC5)oc34)c3sc4ccccc4c23)cc1`, the values for the Ratio in the test with HeLa [1] and in the test on HeLa [3] were 6.8 and 1.4, respectively. This compound came in with an IC50 in test [2] of 0.038 µM.

Turning to `O=C(CCN1CCNCC1)Nc1ccc(-c2cccc3c(=O)cc(N4CCOCC4)oc23)c2sc3ccccc3c12`, the Ratio is 1.5 with HeLa [1] and 1 with HeLa [3]. Further, the IC50 in test [2] came out at 0.037 µM.

As for `CCN(CC)CCC(=O)Nc1ccc(-c2cccc3c(=O)cc(N4CCOCC4)oc23)c2sc3ccccc3c12`, the Ratio in the test on HeLa [1] came out at 5.7; with HeLa [3], 1.8. Besides, the IC50 in test [2] stood at 0.012 µM.

On to `O=C(CCNCCCN1CCOCC1)Nc1ccc(-c2cccc3c(=O)cc(N4CCOCC4)oc23)c2sc3ccccc3c12`, for which the Ratio with HeLa [1] is listed as 1.4; with HeLa [3], 0.9. Besides, half-maximal inhibition in test [2] (IC50) required 0.009 µM.

Turning to `O=C(CCNCc1ccncc1)Nc1ccc(-c2cccc3c(=O)cc(N4CCOCC4)oc23)c2sc3ccccc3c12`, the Ratio with HeLa [1] is 2.6; in the test on HeLa [3], 1.1. In test [2], the midpoint of inhibition, the IC50, lay at 0.012 µM.

`COCCN(CCOC)CC(=O)Nc1ccc(-c2cccc3c(=O)cc(N4CCOCC4)oc23)c2sc3ccccc3c12`: the results for the Ratio with HeLa [1] and in the test with HeLa [3] were 7.9 and 1.5, respectively. Besides, in test [2], the IC50 turned out to be 0.018 µM.

Turning to `O=c1cc(N2CCOCC2)oc2c(-c3ccc(OCCN4CCOCC4)c4c3sc3ccccc34)cccc12`, the Ratio was found to be 6.4 in the test on HeLa [1] and 1.5 in the test on HeLa [3]. The compound further came in with an IC50 in test [2] of 0.008 µM.

Consider `CN1CCCN(C(=O)COc2ccc(-c3cccc4c(=O)cc(N5CCOCC5)oc34)c3sc4ccccc4c23)CC1`, for which the figures for the Ratio in the test with HeLa [1] and with HeLa [3] were 2 and 1.1, respectively. Besides, the midpoint of inhibition in test [2], the IC50, lay at 0.044 µM.

Turning to `O=C(CN1CCOCC1)Nc1ccc(-c2cccc3c(=O)cc(N4CCOCC4)oc23)c2sc3ccccc3c12`, the results for the Ratio with HeLa [1] and in the test on HeLa [3] were 12.8 and 3.9, respectively. Also, in test [2], it took 0.011 µM to reach half-maximal inhibition (IC50).

In the case of `O=C(CCNCCO)Nc1ccc(-c2cccc3c(=O)cc(N4CCOCC4)oc23)c2sc3ccccc3c12`, the Ratio in the test on HeLa [1] and with HeLa [3] was 0.9 in each case. The same compound showed an IC50 in test [2] of 0.01 µM.

On to `O=C(CCN1CCN(CCO)CC1)Nc1ccc(-c2cccc3c(=O)cc(N4CCOCC4)oc23)c2sc3ccccc3c12`, for which the figures for the Ratio in the test with HeLa [1] and in the test with HeLa [3] were 1.2 and 1, respectively. This compound also yielded an IC50 in test [2] of 0.029 µM.

With `CN(CC(N)=O)C(=O)COc1ccc(-c2cccc3c(=O)cc(N4CCOCC4)oc23)c2sc3ccccc3c12`, the values for the Ratio with HeLa [1] and in the test on HeLa [3] were 1.4 and 0.9, respectively. In test [2], this compound yielded an IC50 of 0.011 µM.

Turning to `O=C(CN1CCCN(CCO)CC1)Nc1ccc(-c2cccc3c(=O)cc(N4CCOCC4)oc23)c2sc3ccccc3c12`, the Ratio is listed as 3.3 in the test with HeLa [1] and 1.2 in the test on HeLa [3]. Further, the IC50 in test [2] was 0.03 µM.

Consider `O=C(CCNCCN1CCNC1=O)Nc1ccc(-c2cccc3c(=O)cc(N4CCOCC4)oc23)c2sc3ccccc3c12`, for which the values for the Ratio in the test with HeLa [1] and in the test on HeLa [3] were 0.9 and 1.1, respectively. In test [2], this compound displayed an IC50 of 0.006 µM.

In the case of `O=C(CNCc1ccncc1)Nc1ccc(-c2cccc3c(=O)cc(N4CCOCC4)oc23)c2sc3ccccc3c12`, the Ratio worked out at 5.5 in the test with HeLa [1] and 1.4 with HeLa [3]. Moreover, the midpoint of inhibition in test [2], the IC50, lay at 0.008 µM.

`CCN(CC)CC(=O)Nc1ccc(-c2cccc3c(=O)cc(N4CCOCC4)oc23)c2sc3ccccc3c12`: the Ratio came to 3.7 with HeLa [1] and 1.2 in the test on HeLa [3]. In test [2], this compound returned an IC50 of 0.084 µM.

For the compound `COCCNCC(=O)Nc1ccc(-c2cccc3c(=O)cc(N4CCOCC4)oc23)c2sc3ccccc3c12`, the figures for the Ratio with HeLa [1] and with HeLa [3] were 5.9 and 1.2, respectively. The compound further came in with an IC50 in test [2] of 0.007 µM.

With `CCN(CCC(=O)Nc1ccc(-c2cccc3c(=O)cc(N4CCOCC4)oc23)c2sc3ccccc3c12)Cc1ccncc1`, the Ratio in the test with HeLa [1] was determined as 1.6; with HeLa [3], 1. This compound also yielded an IC50 in test [2] of 0.031 µM.

For the compound `O=C(CCN1CCN(CCOCCO)CC1)Nc1ccc(-c2cccc3c(=O)cc(N4CCOCC4)oc23)c2sc3ccccc3c12`, the Ratio with HeLa [1] came out at 1; with HeLa [3], 1.1. In addition, in test [2], the IC50 turned out to be 0.029 µM.

As for `CN(C)CCN1CCN(CCC(=O)Nc2ccc(-c3cccc4c(=O)cc(N5CCOCC5)oc34)c3sc4ccccc4c23)CC1`, the Ratio in the test with HeLa [1] was 1.3; in the test with HeLa [3], 1.1. In test [2], this compound showed an IC50 of 0.01 µM.

On to `CC(C)N1CCN(CCOc2ccc(-c3cccc4c(=O)cc(N5CCOCC5)oc34)c3sc4ccccc4c23)CC1`, for which the Ratio in the test with HeLa [1] turned out to be 6.3; in the test on HeLa [3], 1.6. Moreover, the IC50 in test [2] is 0.003 µM.

Turning to `O=C(CCNCC1CCCO1)Nc1ccc(-c2cccc3c(=O)cc(N4CCOCC4)oc23)c2sc3ccccc3c12` (centres undefined), the Ratio with HeLa [1] is reported as 4.7; in the test on HeLa [3], 2. Further, inhibition in test [2] was half-maximal at 0.007 µM (IC50).

As to `O=C(CN1CCCCCC1)Nc1ccc(-c2cccc3c(=O)cc(N4CCOCC4)oc23)c2sc3ccccc3c12`, the Ratio with HeLa [1] is given as 3.9; in the test with HeLa [3] it was 1.3. Besides, the IC50 in test [2] was 0.051 µM.

In the case of `O=c1cc(N2CCOCC2)oc2c(-c3ccc(OCCNCCN4CCOCC4)c4c3sc3ccccc34)cccc12`, the Ratio in the test with HeLa [1] came to 10.1; with HeLa [3] it was 1.4. In addition, half-maximal inhibition in test [2] (IC50) was put at 0.007 µM.

In the case of `C[C@@H]1CN(CCC(=O)Nc2ccc(-c3cccc4c(=O)cc(N5CCOCC5)oc34)c3sc4ccccc4c23)C[C@H](C)O1`, the Ratio with HeLa [1] came out at 9.3; in the test with HeLa [3] it was 2.4. The compound also came in with an IC50 in test [2] of 0.009 µM.

With `COCCN1CCN(CCC(=O)Nc2ccc(-c3cccc4c(=O)cc(N5CCOCC5)oc34)c3sc4ccccc4c23)CC1`, the Ratio with HeLa [1] turned out to be 3.5; with HeLa [3] it was 1.3. The same compound had an IC50 in test [2] of 0.019 µM.

Turning to `O=C(CN1CCN(c2ccccn2)CC1)Nc1ccc(-c2cccc3c(=O)cc(N4CCOCC4)oc23)c2sc3ccccc3c12`, the Ratio in the test on HeLa [1] is reported as 9.9; in the test with HeLa [3] it was 1.8. In test [2], the IC50 worked out at 0.007 µM.

For `C[C@@H]1CN(C(=O)COc2ccc(-c3cccc4c(=O)cc(N5CCOCC5)oc34)c3sc4ccccc4c23)C[C@H](C)O1`, the Ratio with HeLa [1] is on record as 1; in the test on HeLa [3], 0.9. Moreover, the IC50 in test [2] worked out at 0.061 µM.

With `CN1CCCN(CCOc2ccc(-c3cccc4c(=O)cc(N5CCOCC5)oc34)c3sc4ccccc4c23)CC1`, the Ratio in the test with HeLa [1] was found to be 3.6; with HeLa [3], 1.5. For the same compound, in test [2], half-maximal inhibition (IC50) required 0.01 µM.

For `NCCNCCC(=O)Nc1ccc(-c2cccc3c(=O)cc(N4CCOCC4)oc23)c2sc3ccccc3c12`, the Ratio in the test on HeLa [1] stood at 1.4; in the test on HeLa [3], 1.2. The IC50 in test [2] came out at 0.022 µM.

Turning to `O=C(CN1CCNCC1)Nc1ccc(-c2cccc3c(=O)cc(N4CCOCC4)oc23)c2sc3ccccc3c12`, the Ratio in the test on HeLa [1] is given as 5; in the test on HeLa [3] it was 1.4. Further, in test [2], the IC50 came to 0.024 µM.
